Reference: ChEMBL document CHEMBL5325438 (Eur J Med Chem, 2023)
Calls of active or inactive are those of the source. Square brackets hold non-standard residues; d marks the D form. Peptide text beside a SMILES is read from it. * marks the point of attachment. Cav = NC(N)=NOCC[C@H](N)C(=O)O; Tle = CC(C)(C)[C@H](N)C(=O)O; X1 = C[C@@H](CCCCN)C(=O)*

Columns and labels:
HepG2 [1] = test: Cytotoxicity against human HepG2 cells assessed as reduction in cell viability at 100 uM incubated for 24 hrs by MTT assay relative to control; type: toxicity, cell-based; details: hepg2, 24 h
How it was run: (§1)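 HepG2, MDA-MB-231 and HT-29 cells grown in DMEM/10% FBS with penicillin/streptomycin at 37 °C, 5% CO2. Exponential-phase cells seeded at 5000/well, left overnight, then exposed 24 h to peptide at 0.1–100 μM (from 1.0 mM PBS pH 7.4 stocks). Viability by MTT, as % of untreated control ± SD.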

Mus musculus [2] = test: Neuroprotective activity against MPTP-induced Parkinson's disease BALB/c albino mouse model assessed as restoration of step-through latency values at 10 mg/kg, ip preadministered with compound for 1 hrs followed by MPTP addition and measured 10 days after first MPTP addition by step-through passive avoidance test; type: functional, organism-based; details: time 241.0 hrs
How it was run: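 Male BALB/c mice (8–10 weeks, 30–35 g), n = 5/group, were dosed i.p. once daily for 5 days with peptide (10 mg/kg), then MPTP (30 mg/kg) 60 min later; controls received saline or MPTP alone. On day 10, the latency to enter the dark compartment was recorded (cut-off 180 s). Data are mean ± SEM, analysed by one-way ANOVA/Dunnett versus saline and MPTP groups.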

[3] = Toxicity in MPTP-induced parkinsons's disease BALB/c albino mouse model assessed as body weight loss at 10 mg/kg, ip preadministered with compound for 1 hrs followed by MPTP-addition and measured 10 days after first MPTP addition; type: organism-based; details: in vivo, 241 h
How it was run: (§2)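 Male BALB/c mice (n = 5/group) given peptide 10 mg/kg i.p. daily for 5 days, each dose followed 60 min later by MPTP 30 mg/kg i.p.; saline controls. Body weight recorded on days 1, 5 and 10.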

[4] = Toxicity in MPTP-induced parkinsons's disease BALB/c albino mouse model assessed as body weight loss at 10 mg/kg, ip preadministered with compound for 1 hrs followed by MPTP-addition and measured 5 days after first MPTP addition; type: organism-based; details: in vivo, 121 h; how it was run: as §2
MDA-MB-231 [5] = test: Cytotoxicity against human MDA-MB-231 cells assessed as reduction in cell viability at 0.1 to 100 uM incubated for 24 hrs by MTT assay; type: toxicity, cell-based; details: mda-mb-231, 24 h, dose 0.1-100 µM; how it was run: as §1
HT-29 [6] = test: Cytotoxicity against human HT-29 cells assessed as reduction in cell viability at 0.1 to 100 uM incubated for 24 hrs by MTT assay; type: toxicity, cell-based; details: ht-29, 24 h, dose 0.1-100 µM; how it was run: as §1
[7] = Stability of compound in PBS buffer assessed as parent compound remaining at pH 7.4 measured after 30 days by RP-HPLC/UV/Vis spectroscopic analysis; type: physicochemical; details: time 30 day, read-out: Stability
How it was run: (§3)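 Peptide at 50 μM in PBS at pH 2.0 or 7.4, stored at room temperature and 37 °C for 30 days; % peptide remaining reported.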

HT-29 [8] = test: Cytotoxicity against human HT-29 cells assessed as reduction in cell viability at 100 uM incubated for 24 hrs by MTT assay relative to control; type: toxicity, cell-based; details: ht-29, 24 h; how it was run: as §1
[9] = Permeability of compound in PBS buffer at pH 7.4 at 100 uM incubated for 4 hrs by PAMPA-BBB assay; type: ADME; details: read-out: permeability
How it was run: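 PAMPA-BBB with peptide at 100 μM in PBS, donor and acceptor both pH 7.4, 4 h at room temperature. Effective permeability Pe (×10⁻⁶ cm/s) and −log Pe reported as mean ± SEM of three independent experiments.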

Mus musculus [10] = test: Neuroprotective activity against MPTP-induced Parkinson's disease BALB/c albino mouse model assessed as restoration of motor function by measuring increase in hanging time value at 10 mg/kg, ip preadministered with compound for 1 hrs followed by MPTP addition and measured 10 days after first MPTP addition by hanging test relative to control; type: functional; details: time 241 hrs
How it was run: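 Male BALB/c mice, 8–10 weeks old, 30–35 g, n = 5/group, trained 3 days on a horizontal wire (55 cm, 2.0 mm diameter, 37 cm high). Peptide 10 mg/kg i.p. daily for 5 days, with MPTP 30 mg/kg i.p. given 60 min later; saline controls. Hanging time tested on day 10; one-way ANOVA with Dunnett's test; mean ± SEM.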

[11] = Stability of compound in PBS buffer assessed as parent compound remaining at pH 7.4 incubated for 24 hrs by UV/Vis spectroscopic analysis; type: physicochemical; details: read-out: Stability
How it was run: (§4)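 Peptide at 50 μM in PBS at pH 2.0 or 7.4, kept at 37 °C; short-term stability over 0–24 h followed by UV/Vis spectroscopy; % remaining reported.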

HepG2 [12] = test: Cytotoxicity against human HepG2 cells assessed as reduction in cell viability at 0.1 to 100 uM incubated for 24 hrs by MTT assay; type: toxicity, cell-based; details: hepg2, 24 h, dose 0.1-100 µM; how it was run: as §1
[13] = Stability of compound in PBS buffer assessed as parent compound remaining at pH 2.0 measured after 30 days by RP-HPLC/UV/Vis spectroscopic analysis; type: physicochemical; details: time 30 day, read-out: Stability; how it was run: as §3
MDA-MB-231 [14] = test: Cytotoxicity against human MDA-MB-231 cells assessed as reduction in cell viability at 100 uM incubated for 24 hrs by MTT assay relative to control; type: toxicity, cell-based; details: mda-mb-231, 24 h; how it was run: as §1
[15] = Stability of compound in PBS buffer assessed as parent compound remaining at pH 2.0 incubated for 24 hrs by UV/Vis spectroscopic analysis; type: physicochemical; details: read-out: Stability; how it was run: as §4
Mus musculus [16] = test: Neuroprotective activity against MPTP-induced neurotoxicity in BALB/c albino mouse model assessed as alleviation of MPTP-induced nigrostriatal dopaminergic neuronal damage by measuring increase in number of TH-postivie neurons in substantia nigra at 10 mg/kg, ip preadministered with compound for 1 hrs followed by MPTP addition and measured 11 days after first MPTP addition by immunohistological staining analysis (reference value: 66 +/- 1.41%); type: functional; details: time 265 hrs
How it was run: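 Same dosing as the behavioural study (peptide 10 mg/kg i.p., then MPTP 30 mg/kg i.p. 60 min later, 5 days; n = 5). Brains taken on day 11, fixed in 10% paraformaldehyde (pH 7.4, 0.1 M phosphate) overnight at 4 °C and paraffin-embedded. Substantia nigra sections stained with rabbit anti-TH (1:500). TH-positive cells counted, as % of saline control; ANOVA/Dunnett.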

[17] = target: T1, Neurotensin receptor type 1 (Homo sapiens, UniProt P30989); test: Agonist activity at human NTSR1 expressed in HEK293 cells assessed as Galphaq-mediated modulation of IP production incubated for 90 mins by IP-one HTRF assay; type: functional, cell-based
Homo sapiens = organism: Homo sapiens; test: Selectivity index, ratio of Ki for human NTSR1 transfected in HEK293 cells in the presence of [Leu3H]NT(8-13) to Ki for human NTSR2 transfected in HEK293 cells in the presence of [Leu3H]NT(8-13); type: cell-based
How it was run: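 Membranes from HEK293(T) cells transiently transfected with hNTS1R or hNTS2R; competition binding against [³H]NT(8–13). IC50 from nonlinear regression, converted to Ki by Cheng–Prusoff; protein by Lowry. Means ± SEM of three (NTS1R) or four to five (NTS2R) experiments, each in triplicate. SI = Ki(NTS1R)/Ki(NTS2R).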

[18] = target: Neurotensin receptor type 2 (Homo sapiens, UniProt O95665); test: Binding affinity to human NTSR2 transfected in HEK293 cells assessed as inhibition constant incubated for 60 mins in the presence of [Leu3H]NT(8-13) by radioligand competition binding assay; type: cell-based
How it was run: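 IC50 from nonlinear regression, converted to Ki by Cheng–Prusoff; protein by Lowry. Means ± SEM of three (NTS1R) or four to five (NTS2R) experiments, each in triplicate. SI = Ki(NTS1R)/Ki(NTS2R).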

[19] = target: T1, Neurotensin receptor type 1; test: Binding affinity to human NTSR1 transfected in HEK293 cells assessed as inhibition constant incubated for 60 mins in the presence of [Leu3H]NT(8-13) by radioligand competition binding assay; type: cell-based
[20] = target: T1, Neurotensin receptor type 1; test: Agonist activity at human NTSR1 expressed in HEK293 cells assessed as Galphaq-mediated modulation of IP production by measuring maximal efficacy incubated for 90 mins by IP-one HTRF assay relative to full effect of (2S)-2-[[(2S,3S)-2-[[(2S)-2-[[(2S)-1-[(2S)-2-[[(2S)-2-amino-5-guanidino-pentanoyl]amino]-5-guanidino-pentanoyl]pyrrolidine-2-carbonyl]amino]-3-(4-hydroxyphenyl)propanoyl]amino]-3-methyl-pentanoyl]amino]-4-methyl-pentanoic acid; type: functional, cell-based; details: filed as agonist
[21] = target: T1, Neurotensin receptor type 1; test: Binding affinity to human NTS1R assessed as dissociation constant

T1 sequence (P30989 whole entry): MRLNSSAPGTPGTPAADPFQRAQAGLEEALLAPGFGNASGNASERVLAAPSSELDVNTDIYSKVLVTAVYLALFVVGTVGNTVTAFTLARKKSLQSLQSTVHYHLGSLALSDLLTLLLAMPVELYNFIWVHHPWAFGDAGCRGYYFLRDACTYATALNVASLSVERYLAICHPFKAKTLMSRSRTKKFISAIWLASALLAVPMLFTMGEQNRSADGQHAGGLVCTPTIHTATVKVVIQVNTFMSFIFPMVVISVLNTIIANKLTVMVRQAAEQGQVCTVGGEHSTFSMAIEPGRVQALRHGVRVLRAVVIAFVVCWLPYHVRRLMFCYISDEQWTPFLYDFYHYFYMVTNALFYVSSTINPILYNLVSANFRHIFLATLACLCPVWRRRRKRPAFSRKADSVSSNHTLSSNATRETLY
Chain of Neurotensin receptor type 2 (O95665 whole entry): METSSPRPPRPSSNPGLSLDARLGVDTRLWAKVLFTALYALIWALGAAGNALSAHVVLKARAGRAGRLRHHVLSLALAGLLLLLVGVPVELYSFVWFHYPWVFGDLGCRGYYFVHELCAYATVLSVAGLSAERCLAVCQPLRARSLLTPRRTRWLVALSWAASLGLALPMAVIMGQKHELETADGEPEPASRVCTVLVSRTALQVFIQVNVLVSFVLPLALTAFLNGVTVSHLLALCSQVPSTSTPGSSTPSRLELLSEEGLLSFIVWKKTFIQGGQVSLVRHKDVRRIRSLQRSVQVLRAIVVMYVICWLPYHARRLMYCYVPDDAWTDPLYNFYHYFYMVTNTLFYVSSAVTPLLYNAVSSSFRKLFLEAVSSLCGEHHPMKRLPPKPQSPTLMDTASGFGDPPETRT

Compound | viability (HepG2 [1]) [%] | Activity (MDA-MB-231 [5]) | Activity (HT-29 [6]) | remaining at 720 h [7] [%] | viability (HT-29 [8]) [%] | Papp at 4 h, 100 µM [9] [×10⁻⁶ cm/s] | remaining at 24 h [11] [%] | Activity (HepG2 [12]) | remaining at 720 h [13] [%] | viability (MDA-MB-231 [14]) [%] | remaining at 24 h [15] [%] | EC50 [17] [nM] | Ki [18] [nM] | Ki [19] [nM] | Emax [20] [%] | also measured
CC[C@H](C)[C@H](NC(=O)[C@H](Cc1ccc(O)cc1)NC(=O)[C@@H]1CCCN1C(=O)[C@H](CCCNC(=N)N)NC(=O)[C@@H](N)CCCNC(=N)N)C(=O)N[C@@H](CC(C)C)C(=O)O | 96 | Non-Toxic | Non-Toxic | 100 | 90.7 | 0.64 | 100 | Non-Toxic | > 97 | 93.3 | 100 |  |  |  |  | Activity (Mus musculus [2]): Active; Activity [3]: Non-Toxic; Activity [4]: Toxic; Activity (Mus musculus [10]): 31%; Activity (Mus musculus [16]): 77.5%
CC[C@H](C)[C@H](NC(=O)[C@H](Cc1ccc(O)cc1)NC(=O)[C@@H]1CCCN1C(=O)[C@H](CCON=C(N)N)NC(=O)[C@@H](N)CCON=C(N)N)C(=O)N[C@@H](CC(C)C)C(=O)O |  | Non-Toxic | Non-Toxic |  |  |  |  | Non-Toxic |  |  |  |  |  |  |  | 
CC[C@H](C)[C@H](NC(=O)[C@H](Cc1ccc(O)cc1)NC(=O)[C@@H]1CCCN1C(=O)[C@H](CCON=C(N)N)NC(=O)[C@@H](N)CCCN=C(N)N)C(=O)N[C@@H](CC(C)C)C(=O)O | 99.8 |  |  | > 95 | 88.9 | 0.89 | 100 |  | > 94 | 97.7 | 100 |  |  |  |  | 
CC[C@H](C)[C@H](NC(=O)[C@H](Cc1ccc(O)cc1)NC(=O)[C@@H]1CCCN1C(=O)[C@H](CCCN=C(N)N)NC(=O)[C@@H](N)CCON=C(N)N)C(=O)N[C@@H](CC(C)C)C(=O)O |  | Non-Toxic | Non-Toxic |  |  |  |  | Non-Toxic |  |  |  |  |  |  |  | 
CC[C@H](C)[C@H](NC(=O)[C@H](Cc1ccc(O)cc1)NC(=O)[C@@H]1CCCN1C(=O)[C@H](CCON=C(N)N)NC(=O)[C@@H](N)CCCCN)C(=O)N[C@@H](CC(C)C)C(=O)O (H-K[Cav]PYIL-OH) | 95.1 |  |  | > 100 | 94.6 | 2.81 | 100 |  | > 97 | 97.3 | 100 | 0.82 | 6.5 | 6.9 | 97 | Activity (Mus musculus [2]): Active; Activity [3]: Non-Toxic; Activity [4]: Toxic; Activity (Mus musculus [10]): 87%; Ratio Ki (Homo sapiens): 1.06; Activity (Mus musculus [16]): 90%
CC[C@H](C)[C@H](NC(=O)[C@H](Cc1ccc(O)cc1)NC(=O)[C@@H]1CCCN1)C(=O)N[C@@H](CC(C)C)C(=O)O (H-PYIL-OH) |  | Non-Toxic | Non-Toxic |  |  |  |  | Non-Toxic |  |  |  | 3200 | > 50000 | > 50000 | 100 | 
CC[C@H](C)[C@H](NC(=O)[C@H](Cc1ccc(O)cc1)NC(=O)[C@@H]1CCCN1C(=O)[C@H](CCCCN)NC(=O)[C@@H](N)CCON=C(N)N)C(=O)N[C@@H](CC(C)C)C(=O)O (H-[Cav]KPYIL-OH) |  | Non-Toxic | Non-Toxic |  |  |  |  | Non-Toxic |  |  |  | 0.85 | 14 | 15 | 99 | Ratio Ki (Homo sapiens): 1.07
CC(C)C[C@H](NC(=O)[C@@H](NC(=O)[C@H](Cc1ccc(O)cc1)NC(=O)[C@@H]1CCCN1C(=O)[C@H](CCCNC(=N)N)NC(=O)[C@@H](C)CCCCN)C(C)(C)C)C(=O)O (X1-RPY[Tle]L-OH) |  |  |  |  |  |  |  |  |  |  |  |  |  |  |  | Kd [21]: 5.71 nM
